Legend:
[1] = molecular target: topoisomerase IIβ (Homo sapiens, UniProt Q02880); assay: cellular ICE assay of covalent enzyme-DNA complexes in K562 cells; assay type: cell-based
[2] = molecular target: T1, topoisomerase IIα (Homo sapiens, UniProt P11388); assay: kDNA decatenation assay at […] ATP; assay type: biochemical
[3] = molecular target: T1, topoisomerase IIα; assay: kDNA decatenation gel assay; assay type: biochemical
Summary of the method: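 Recombinant full-length human topoisomerase IIα. Decatenation: catenated kDNA networks released as individual minicircles in an ATP-dependent reaction, resolved on gel. Cleavage: closed circular pBR322 converted to linear DNA at 37 °C. All components were mixed on ice before the test compound was added. Complexes were trapped with SDS and resolved by ethidium bromide gel electrophoresis.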

[4] = molecular target: T2, topoisomerase I (Homo sapiens, UniProt P11387); assay: pBR322 DNA relaxation gel assay; assay type: biochemical
T2 sequence (P11387 2-765): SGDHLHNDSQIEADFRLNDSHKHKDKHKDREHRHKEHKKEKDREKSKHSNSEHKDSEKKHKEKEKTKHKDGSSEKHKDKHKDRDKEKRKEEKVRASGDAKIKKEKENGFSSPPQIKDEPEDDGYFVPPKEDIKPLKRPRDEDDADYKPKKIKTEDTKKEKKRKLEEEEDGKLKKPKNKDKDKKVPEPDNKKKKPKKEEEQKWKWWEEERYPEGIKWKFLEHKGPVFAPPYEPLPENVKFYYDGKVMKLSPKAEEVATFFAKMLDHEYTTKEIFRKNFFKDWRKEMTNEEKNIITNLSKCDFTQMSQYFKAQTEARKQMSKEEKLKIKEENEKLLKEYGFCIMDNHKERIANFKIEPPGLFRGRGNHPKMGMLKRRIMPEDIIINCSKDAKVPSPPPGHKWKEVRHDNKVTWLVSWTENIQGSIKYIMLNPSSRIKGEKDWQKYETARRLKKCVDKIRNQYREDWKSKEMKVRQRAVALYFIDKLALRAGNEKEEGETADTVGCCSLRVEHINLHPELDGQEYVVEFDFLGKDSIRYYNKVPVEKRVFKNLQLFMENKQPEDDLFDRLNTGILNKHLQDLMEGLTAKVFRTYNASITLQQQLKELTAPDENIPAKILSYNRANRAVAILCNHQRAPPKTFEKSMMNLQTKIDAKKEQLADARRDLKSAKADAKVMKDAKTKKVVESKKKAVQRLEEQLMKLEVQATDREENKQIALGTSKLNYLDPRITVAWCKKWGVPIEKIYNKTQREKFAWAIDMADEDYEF

[5] = molecular target: T3, yeast topoisomerase II (Saccharomyces cerevisiae, UniProt P06786); assay: ATP/NADH-coupled DNA-independent ATPase assay, purified enzyme; assay type: biochemical
T3 sequence (P06786 1-1428): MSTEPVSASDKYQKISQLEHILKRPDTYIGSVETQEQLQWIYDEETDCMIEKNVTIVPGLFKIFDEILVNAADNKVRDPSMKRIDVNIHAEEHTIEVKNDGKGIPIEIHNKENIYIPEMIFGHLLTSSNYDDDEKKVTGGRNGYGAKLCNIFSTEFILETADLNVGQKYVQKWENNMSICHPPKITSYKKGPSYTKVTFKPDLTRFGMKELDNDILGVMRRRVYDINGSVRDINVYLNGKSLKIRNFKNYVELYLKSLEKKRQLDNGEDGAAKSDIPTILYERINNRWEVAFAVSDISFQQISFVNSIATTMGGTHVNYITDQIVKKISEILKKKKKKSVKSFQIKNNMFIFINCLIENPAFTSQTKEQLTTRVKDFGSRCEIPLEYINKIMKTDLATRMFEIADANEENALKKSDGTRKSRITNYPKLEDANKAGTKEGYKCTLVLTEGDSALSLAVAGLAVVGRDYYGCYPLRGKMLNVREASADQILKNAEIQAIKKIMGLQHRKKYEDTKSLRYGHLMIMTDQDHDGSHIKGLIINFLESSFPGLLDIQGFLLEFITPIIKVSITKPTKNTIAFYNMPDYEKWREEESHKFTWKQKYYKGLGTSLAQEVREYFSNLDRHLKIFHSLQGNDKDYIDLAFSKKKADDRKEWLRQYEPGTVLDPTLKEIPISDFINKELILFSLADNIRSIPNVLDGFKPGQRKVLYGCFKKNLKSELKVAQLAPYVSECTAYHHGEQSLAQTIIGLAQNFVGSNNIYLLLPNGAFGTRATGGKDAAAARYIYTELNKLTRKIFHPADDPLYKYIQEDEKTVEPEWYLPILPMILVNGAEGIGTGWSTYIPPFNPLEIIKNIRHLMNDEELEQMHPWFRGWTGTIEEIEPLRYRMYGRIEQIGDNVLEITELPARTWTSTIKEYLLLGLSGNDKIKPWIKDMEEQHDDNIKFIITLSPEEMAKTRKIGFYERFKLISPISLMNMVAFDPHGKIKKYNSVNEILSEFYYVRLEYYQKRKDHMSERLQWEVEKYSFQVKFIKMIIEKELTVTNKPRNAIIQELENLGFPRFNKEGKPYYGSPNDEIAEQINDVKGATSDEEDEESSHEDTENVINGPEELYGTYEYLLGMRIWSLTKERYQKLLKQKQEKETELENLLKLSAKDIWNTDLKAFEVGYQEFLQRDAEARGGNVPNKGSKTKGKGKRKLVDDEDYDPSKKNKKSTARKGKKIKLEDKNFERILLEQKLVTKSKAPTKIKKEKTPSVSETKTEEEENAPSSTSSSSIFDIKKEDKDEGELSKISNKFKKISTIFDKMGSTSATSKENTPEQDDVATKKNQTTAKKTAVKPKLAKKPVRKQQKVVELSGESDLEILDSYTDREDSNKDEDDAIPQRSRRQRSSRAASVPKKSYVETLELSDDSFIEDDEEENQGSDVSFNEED

topoisomerase IIβ, sequence (Q02880 2-1626): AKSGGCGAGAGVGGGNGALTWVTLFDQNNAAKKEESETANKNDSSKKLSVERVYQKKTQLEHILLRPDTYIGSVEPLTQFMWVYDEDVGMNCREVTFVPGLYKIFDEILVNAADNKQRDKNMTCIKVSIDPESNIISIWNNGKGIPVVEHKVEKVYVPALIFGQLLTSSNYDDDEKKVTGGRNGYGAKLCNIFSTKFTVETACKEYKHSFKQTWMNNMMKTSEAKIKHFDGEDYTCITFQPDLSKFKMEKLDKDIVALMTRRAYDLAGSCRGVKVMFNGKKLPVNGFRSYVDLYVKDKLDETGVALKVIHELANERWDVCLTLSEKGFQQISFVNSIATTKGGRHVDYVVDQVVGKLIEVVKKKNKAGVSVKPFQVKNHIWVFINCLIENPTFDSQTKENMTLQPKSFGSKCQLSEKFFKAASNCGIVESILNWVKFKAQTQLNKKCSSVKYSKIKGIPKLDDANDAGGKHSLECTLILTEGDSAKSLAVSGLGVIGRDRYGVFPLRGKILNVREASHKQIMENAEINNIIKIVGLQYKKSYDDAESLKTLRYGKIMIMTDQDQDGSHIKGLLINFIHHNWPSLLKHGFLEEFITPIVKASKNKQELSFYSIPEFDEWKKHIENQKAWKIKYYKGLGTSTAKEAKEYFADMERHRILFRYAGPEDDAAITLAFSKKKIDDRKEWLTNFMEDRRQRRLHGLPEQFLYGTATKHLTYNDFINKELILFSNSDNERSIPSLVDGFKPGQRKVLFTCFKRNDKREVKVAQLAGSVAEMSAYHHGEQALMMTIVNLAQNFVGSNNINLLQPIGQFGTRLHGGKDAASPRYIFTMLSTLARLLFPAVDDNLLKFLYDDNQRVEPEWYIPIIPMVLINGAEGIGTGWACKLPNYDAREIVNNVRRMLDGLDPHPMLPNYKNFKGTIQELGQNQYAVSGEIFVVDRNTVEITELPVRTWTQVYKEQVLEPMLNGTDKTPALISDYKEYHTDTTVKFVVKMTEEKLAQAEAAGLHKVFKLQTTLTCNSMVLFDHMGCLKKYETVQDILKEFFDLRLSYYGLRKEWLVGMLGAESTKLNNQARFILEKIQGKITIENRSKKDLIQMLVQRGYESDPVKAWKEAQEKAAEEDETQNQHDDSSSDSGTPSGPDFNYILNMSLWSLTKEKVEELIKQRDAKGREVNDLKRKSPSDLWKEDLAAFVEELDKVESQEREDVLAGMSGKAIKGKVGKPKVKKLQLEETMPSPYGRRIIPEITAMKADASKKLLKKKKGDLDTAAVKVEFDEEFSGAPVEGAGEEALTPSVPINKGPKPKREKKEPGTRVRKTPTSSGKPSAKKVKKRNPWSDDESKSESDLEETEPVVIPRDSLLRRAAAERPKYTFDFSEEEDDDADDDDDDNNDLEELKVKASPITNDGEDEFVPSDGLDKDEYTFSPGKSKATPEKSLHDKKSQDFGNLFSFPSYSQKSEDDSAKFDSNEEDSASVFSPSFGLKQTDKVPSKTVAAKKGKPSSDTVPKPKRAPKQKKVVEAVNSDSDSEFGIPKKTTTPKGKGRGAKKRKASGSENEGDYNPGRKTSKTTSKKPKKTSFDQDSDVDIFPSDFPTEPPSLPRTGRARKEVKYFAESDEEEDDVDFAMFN
T1 sequence (P11388 whole entry): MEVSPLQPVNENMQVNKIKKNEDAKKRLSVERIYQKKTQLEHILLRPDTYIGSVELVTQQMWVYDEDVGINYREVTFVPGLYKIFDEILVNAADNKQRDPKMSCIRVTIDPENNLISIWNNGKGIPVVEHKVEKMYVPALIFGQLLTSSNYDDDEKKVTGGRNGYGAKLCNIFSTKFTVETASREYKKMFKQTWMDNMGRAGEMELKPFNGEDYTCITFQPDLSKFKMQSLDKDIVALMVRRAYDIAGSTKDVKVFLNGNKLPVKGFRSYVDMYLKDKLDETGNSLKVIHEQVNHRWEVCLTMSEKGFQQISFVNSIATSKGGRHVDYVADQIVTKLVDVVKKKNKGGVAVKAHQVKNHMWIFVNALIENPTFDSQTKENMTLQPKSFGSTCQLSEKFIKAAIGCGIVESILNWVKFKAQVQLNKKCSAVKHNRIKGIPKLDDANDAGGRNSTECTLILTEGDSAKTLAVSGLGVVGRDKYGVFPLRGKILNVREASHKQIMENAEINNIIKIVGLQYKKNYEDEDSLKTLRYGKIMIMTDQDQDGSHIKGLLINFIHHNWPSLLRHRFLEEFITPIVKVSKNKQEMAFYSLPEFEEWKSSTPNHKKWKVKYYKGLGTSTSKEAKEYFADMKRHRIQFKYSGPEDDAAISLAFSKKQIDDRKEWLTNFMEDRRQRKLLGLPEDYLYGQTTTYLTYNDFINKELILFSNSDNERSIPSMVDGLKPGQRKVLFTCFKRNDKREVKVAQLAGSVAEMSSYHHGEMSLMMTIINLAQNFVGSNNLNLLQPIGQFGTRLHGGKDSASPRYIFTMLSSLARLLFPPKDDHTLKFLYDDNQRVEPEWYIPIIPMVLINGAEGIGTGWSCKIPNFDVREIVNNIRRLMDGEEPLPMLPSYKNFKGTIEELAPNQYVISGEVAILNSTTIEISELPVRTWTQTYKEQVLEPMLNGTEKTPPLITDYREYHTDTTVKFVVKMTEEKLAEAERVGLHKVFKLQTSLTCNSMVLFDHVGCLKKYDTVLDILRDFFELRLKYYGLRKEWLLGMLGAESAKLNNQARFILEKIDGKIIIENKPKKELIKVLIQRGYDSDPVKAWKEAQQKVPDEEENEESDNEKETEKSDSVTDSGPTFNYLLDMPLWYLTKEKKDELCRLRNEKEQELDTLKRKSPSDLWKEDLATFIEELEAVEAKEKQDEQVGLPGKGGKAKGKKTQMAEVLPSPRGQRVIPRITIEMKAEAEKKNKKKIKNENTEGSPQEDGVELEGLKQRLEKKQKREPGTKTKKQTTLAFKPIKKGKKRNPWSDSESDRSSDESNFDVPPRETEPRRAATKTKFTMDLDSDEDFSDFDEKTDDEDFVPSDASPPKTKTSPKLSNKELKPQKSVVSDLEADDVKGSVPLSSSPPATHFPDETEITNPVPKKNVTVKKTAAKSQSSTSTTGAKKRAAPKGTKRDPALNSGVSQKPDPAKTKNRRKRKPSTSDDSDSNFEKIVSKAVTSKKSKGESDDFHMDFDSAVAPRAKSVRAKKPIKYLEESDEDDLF

**Q.** With `COc1cc([C@@H]2c3cc4c(cc3[C@@H](O[C@@H]3O[C@@H]5CO[C@@H](C)O[C@H]5[C@H](O)[C@H]3O)[C@H]3COC(=O)[C@H]23)OCO4)cc(OC)c1O` [etoposide, reference compound] as the compound, how does the “cellular ICE assay of covalent enzyme-DNA complexes in K562 cells” value [1] read?
**A.** Its value is “Both dovitinib and etoposide also induced concentration dependent increases in the amount of the topoisomerase IIβ-covalent complex”.

**Q.** Which IC50 [2] does the source give for `Nc1ncnc2c1ncn2[C@@H]1O[C@H](COP(=O)(O)OP(=O)(O)NP(=O)(O)O)[C@@H](O)[C@H]1O` [AMP-PNP] here?
**A.** The IC50 was 2 ± 0.4 µM.

**Q.** What does the source list for `CN1CCN(c2ccc3nc(-c4c(N)c5c(F)cccc5[nH]c4=O)[nH]c3c2)CC1` [dovitinib]?
**A.** IC50 [3]: 13 ± 4 µM; IC50 [4]: 6.2 ± 1.7 µM; Ki [5]: 2.4 ± 1.5 µM; cellular ICE assay of covalent enzyme-DNA complexes in K562 cells [1]: Both dovitinib and etoposide also induced concentration dependent increases in the amount of the topoisomerase IIβ-covalent complex
